The subject of experiment [1] is PC-12. Nature of the experiment: Protection against H2O2-induced apoptosis in rat PC12 cells assessed as late apoptotic cells at 5 uM incubated for 24 hrs by annexin V FITC/propidium iodide staining based flow cytometry (reference value: 16.2 %). Format: functional. Background: In flow cytometry, cells or beads pass a laser one at a time.
The test system of experiment [2] is PC-12. Nature of the experiment: Protection against H2O2-induced apoptosis in rat PC12 cells assessed as early apoptotic cells at 20 uM incubated for 24 hrs by annexin V FITC/propidium iodide staining based flow cytometry (reference value: 3.9 %). Format: functional.
Experiment [3] has as its system PC-12. Nature of the experiment: Protection against 6-OHDA-induced oxidative damage in rat PC12 cells assessed as intracellular ROS level by measuring mean fluorescence intensity at 5 uM pretreated with compound followed by 6-OHDA stimulation by DCFH-DA staining based flow cytometry (reference value: 26327.34). Format: functional.
For experiment [4], the system named is PC-12. In words: Neuroprotective activity against H2O2-induced cell death in rat PC12 cells at 20 uM preincubated for 30 mins in presence of brusatol followed by H2O2 stimulation and measured after 24 hrs by MTT assay. In kind it is functional, cell-based. Particulars: time 24.5 hrs. The procedure, abridged: (§1)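 PC12 cells incubated 30 min with compound (20 μM) plus brusatol (10 nM) or ZnPP (10 nM), then insult for 24 h (H₂O₂ stated as 150 μM); viability by MTT.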
(In general: Tetrazolium dyes change colour on reduction, which living cells bring about.)

The subject of experiment [5] is PC-12. Nature of the experiment: Neuroprotective activity against H2O2-induced cell death in rat PC12 cells assessed as cell viability at 20 uM preincubated for 30 mins in presence of ZNPP followed by H2O2 stimulation and measured after 24 hrs by MTT assay. Format: functional, cell-based. Particulars: time 24.5 hrs. In a few lines:
as §1

The subject of experiment [6] is PC-12. In words: Protection against 6-OHDA-induced apoptosis in rat PC12 cells assessed as necrotic cells at 20 uM incubated for 24 hrs by annexin V FITC/propidium iodide staining based flow cytometry (reference value: 1.1 %). In kind it is functional.
The test system of experiment [7] is PC-12. In words: Protection against H2O2-induced oxidative damage in rat PC12 cells assessed as intracellular ROS level by measuring mean fluorescence intensity at 10 uM pretreated with compound followed by H2O2 stimulation by DCFH-DA staining based flow cytometry (reference value: 233032.55). In kind it is functional.
Experiment [8] deals with PC-12. Nature of the experiment: Protection against H2O2-induced apoptosis in rat PC12 cells assessed as early apoptotic cells at 5 uM incubated for 24 hrs by annexin V FITC/propidium iodide staining based flow cytometry (reference value: 3.9 %). Format: functional.
Experiment [9] deals with T1, Nuclear factor erythroid 2-related factor 2 (Rattus norvegicus) (UniProt O54968).
T1 sequence (whole entry): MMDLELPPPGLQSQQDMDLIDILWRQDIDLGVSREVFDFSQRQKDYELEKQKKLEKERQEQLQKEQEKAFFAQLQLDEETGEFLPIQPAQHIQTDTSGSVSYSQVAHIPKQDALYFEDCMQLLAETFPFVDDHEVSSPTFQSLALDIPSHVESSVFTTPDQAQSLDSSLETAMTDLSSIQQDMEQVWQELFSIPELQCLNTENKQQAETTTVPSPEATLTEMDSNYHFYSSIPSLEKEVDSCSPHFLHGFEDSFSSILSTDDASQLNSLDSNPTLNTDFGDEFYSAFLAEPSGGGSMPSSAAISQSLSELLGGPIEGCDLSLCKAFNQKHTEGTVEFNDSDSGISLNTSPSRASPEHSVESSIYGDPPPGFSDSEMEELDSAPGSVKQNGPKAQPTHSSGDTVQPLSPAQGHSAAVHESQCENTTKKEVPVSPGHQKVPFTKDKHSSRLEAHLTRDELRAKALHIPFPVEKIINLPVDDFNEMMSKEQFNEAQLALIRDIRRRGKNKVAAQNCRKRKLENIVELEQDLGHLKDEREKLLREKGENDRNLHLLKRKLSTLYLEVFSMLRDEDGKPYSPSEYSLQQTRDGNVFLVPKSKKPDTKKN
Nature of the experiment: Activation of Nrf2 in rat PC12 cells assessed as increase in Nrf2 protein level at 20 uM after 3 hrs by Western blot analysis. Format: cell-based. To be noted: PC-12, filed as activator. Background: Immunoblotting shows a protein as a band on a membrane.

In experiment [10] the test system is PC-12. Nature of the experiment: Protection against H2O2-induced apoptosis in rat PC12 cells assessed as viable cells at 5 uM incubated for 24 hrs by annexin V FITC/propidium iodide staining based flow cytometry (reference value: 79.3 %). Format: functional. To be noted: read-out: Activity.
The subject of experiment [11] is PC-12. Nature of the experiment: Protection against H2O2-induced apoptosis in rat PC12 cells assessed as necrotic cells at 10 uM incubated for 24 hrs by annexin V FITC/propidium iodide staining based flow cytometry (reference value: 0.6 %). Format: functional.
The nature of experiment [12]: Antioxidant activity assessed as DPPH radical scavenging activity. Format: functional.
Experiment [13] has as its target T1, Nuclear factor erythroid 2-related factor 2 (Rattus norvegicus). In words: Activation of Nrf2 in rat PC12 cells assessed as increase in GCLM protein level at 20 uM after 12 hrs by Western blot analysis. Format: cell-based. To be noted: PC-12, filed as activator.
In experiment [14] the test system is PC-12. Nature of the experiment: Protection against 6-OHDA-induced mitochondrial dysfunction in rat PC12 cells assessed as change in mitochondrial membrane potential at 5 uM pretreated with compound followed by 6-OHDA addition by JC-1 staining based flow cytometry (reference value: 73.2 %). In kind it is functional. In a few lines:
(§2)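 Mitochondrial membrane potential in PC12 cells pretreated with compound (5, 10, 20 μM), then exposed to H₂O₂ (200 μM) or 6-OHDA (150 μM). JC-1 staining, red-to-green fluorescence shift read by flow cytometry. Mean ± SD, n = 3.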

In experiment [15] the test system is PC-12. In words: Protection against 6-OHDA-induced oxidative damage in rat PC12 cells assessed as intracellular ROS level by measuring mean fluorescence intensity at 10 uM pretreated with compound followed by 6-OHDA stimulation by DCFH-DA staining based flow cytometry (reference value: 26327.34). In kind it is functional.
In experiment [16] the test system is PC-12. In words: Protection against H2O2-induced mitochondrial dysfunction in rat PC12 cells assessed as change in mitochondrial membrane potential loss at 5 uM pretreated with compound followed by H2O2 addition by JC-1 staining based flow cytometry (reference value: 21.3 %). In kind it is functional. The procedure, abridged:
as §2

Experiment [17] has as its system PC-12. In words: Neuroprotective activity against H2O2-induced cell damage in rat PC12 cells assessed as cell viability at 20 uM after 24 hrs by MTT assay (reference value: 46 +/- 4.12 %). In kind it is functional. To be noted: read-out: Activity.
Experiment [18] deals with PC-12. In words: Protection against H2O2-induced apoptosis in rat PC12 cells assessed as early apoptotic cells at 10 uM incubated for 24 hrs by annexin V FITC/propidium iodide staining based flow cytometry (reference value: 3.9 %). In kind it is functional.
Experiment [19] deals with PC-12. Nature of the experiment: Prevention of H2O2-induced calcium overload in rat PC12 cells assessed as reduction in intracellular free calcium by measuring mean fluorescence intensity at 20 uM pretreated with compound followed by H2O2 addition by Fluo-3AM based fluorescence assay (reference value: 17791.36%). In kind it is functional. Particulars: time 24 hrs.
Experiment [20] has as its target T1, Nuclear factor erythroid 2-related factor 2 (Rattus norvegicus). In words: Activation of Nrf2 in rat PC12 cells assessed as increase in GCLC protein level at 20 uM after 24 hrs by Western blot analysis. Format: cell-based. Particulars: PC-12, filed as activator.
Experiment [21] relates to PC-12. Nature of the experiment: Protection against H2O2-induced mitochondrial dysfunction in rat PC12 cells assessed as change in mitochondrial membrane potential at 20 uM pretreated with compound followed by H2O2 addition by JC-1 staining based flow cytometry (reference value: 78.7 %). In kind it is functional. The procedure, abridged: as §2
Experiment [22] has as its system PC-12. In words: Protection against H2O2-induced apoptosis in rat PC12 cells assessed as viable cells at 10 uM incubated for 24 hrs by annexin V FITC/propidium iodide staining based flow cytometry (reference value: 79.3 %). Format: functional. To be noted: read-out: Activity.
In experiment [23] the test system is PC-12. Nature of the experiment: Neuroprotective activity against 6-OHDA-induced cell death in rat PC12 cells assessed as cell viability at 20 uM preincubated for 30 mins in presence of brusatol […] and measured after 24 hrs by MTT assay. To be noted: time 24.5 hrs. In kind it is functional, cell-based.

Each structure is given as a SMILES string. The source made the active and inactive calls. No cut-off for these calls is given here.

For the compound `CCN(C)C(=O)N1CCN(C(=O)/C=C/c2ccc(F)cc2)C1=O`, the Activity came to 9.9% in the experiment with PC-12 [1]; 2.3% with PC-12 [2]; 0.8% with PC-12 [6]; 5.1% in the experiment with PC-12 [8]; 0.2% in the experiment with PC-12 [11]; 79.4% in the experiment on PC-12 [14]. Moreover, the Activity is listed as 13.2% with PC-12 [16], 2.1% in the experiment on PC-12 [18] and 92.8% in the experiment on PC-12 [21]. Further, the Flu intensity in the experiment with PC-12 [3] is recorded as 18168.07; in the experiment with PC-12 [7], 146612.92; in the experiment with PC-12 [15], 12110.88; in the experiment with PC-12 [19], 6730.32. The outcome (in the experiment on PC-12 [4]; with PC-12 [5]; in experiment [12]; in the experiment with PC-12 [23]) was inactive. In addition, the result in experiment [9], in [13] and in experiment [20] was Active. Moreover, the viability at 5 µM in the experiment with PC-12 [10] stood at 84.1%. In addition, the viability at 20 µM in the experiment on PC-12 [17] amounted to 75%. Moreover, the viability at 10 µM in the experiment with PC-12 [22] came out at 92.4%.

These data come from ChEMBL document CHEMBL4732088, “Identification and optimization of piperlongumine analogues as potential antioxidant and anti-inflammatory agents via activation of Nrf2” (Eur J Med Chem, 2021).
